The entries come from a sample that favours hits as a whole.
UPR XBP1 act: activators of adaptive arm of unfolded protein response (XBP1) | CHO-XBP1 luciferase reporter, IRE1-XBP1 UPR activation, luminescence; percent of tunicamycin response, DMSO as zero | activation, % at 20 µM | 330,000 tested, 0.33% active;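 active means versus positive control, 20 µM dose yields 30% or more activation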;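 further: 100% = tunicamycin at 10 µg/mL and 0% = DMSO only wells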
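Material – CHO cell line with stable XBP1 luciferase reporter · Buffer or medium – F12 plus 10% FBS · Compound – single point, 20 µM final compound, 1% DMSO · Schedule – 16-18 h cell attachment at 37 °C, then 6 h compound exposure · Signal – Steady-Glo luminescence read · Benchmarks – high control tunicamycin 10 µg/mL final, low control DMSO vehicle only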
CHOP inhibitor: blocks CHOP induction under ER stress | CHO-K1 CHOP-promoter luciferase, tunicamycin-induced, 15-18 h | inhibition, % at 10 µM | 220,000 tested, 3.8% active | AID 2732;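 active means compounds that reduced the stress-induced luciferase reporter signal by more than about 70% of percent inhibition, limit read from the data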;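 further: 0% = tunicamycin plus vehicle and 100% = wells without tunicamycin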
UPR CHOP act: apoptotic UPR (CHOP) activation | CHO-CHOP luciferase reporter, luminescence; percent of tunicamycin response over DMSO baseline | activation, % at 10 µM | 330,000 tested, 0.34% active;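 active means at 10 µM dose, activation of 40% or more, normalized to positive control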;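 further: 100% = tunicamycin at 10 µg/mL and 0% = DMSO alone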
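Assay system: CHO-CHOP cells, stable luciferase reporter of PERK-eIF2a-CHOP signalling / Buffer or medium: F12 plus 10% serum / Compound dosing: one dose, 10 µM in 0.5% DMSO / Times: 6 h compound treatment, 37 °C / Technique: luciferase luminescence / Read-out: % reporter activation, DMSO baseline versus tunicamycin full activation / Benchmarks: tunicamycin and DMSO controls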
Lmaj promast: inhibitors of Leishmania major promastigote growth | Leishmania major promastigotes, resazurin fluorescence viability | inhibition, % at 10 µM | 200,000 tested, 9% active; in the data active means inhibition above about 50%;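 further: promastigotes grown with compound for 44 hours at 28 °C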
Dynein transport: blocks dynein driven cargo transport along microtubules. AID 1381. 220,000 tested, 0.47% active. 3617.4 mouse cells, GR-EGFP nuclear translocation imaging; test concentration mostly 20 µM; stimulated with dexamethasone, 1 µM; hits give low values. z-score, hits read low;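 active means plate z-score of nuclear minus cytoplasmic receptor signal below a set negative limit, without overly bright fluorescence or cell loss, cut at about -3.5 in these data, passing the limit was not always enough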;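 further: z-score of nuclear minus cytoplasmic ring GR-EGFP intensity difference per well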
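Buffer or medium: tetracycline-free induction medium containing charcoal-stripped FBS / Reagent: dexamethasone agonist, 1.0 µM final, for 30 min / Technique: automated 10x imaging of fixed Hoechst-stained cells / Times: induction 48 h, compound 1 h, agonist 30 min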
T cruzi inh: blocks replication of Trypanosoma cruzi. inhibition, % (no concentration beside the values). AID 1885. T. cruzi beta-gal in NIH3T3, luminescence, 90 h. 300,000 tested, 1.4% active;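 active means mean inhibition across valid replicates above about 55%, limit read from the data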;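 further: signal also drops with host cell toxicity which is not excluded here; 0% = plate median of DMSO wells and 100% = zero luminescence signal; higher percent means less beta-gal luminescence so fewer parasites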
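compound dosing = single 50 nL compound addition per well in DMSO | material = NIH/3T3 host cells with β-galactosidase reporter T. cruzi | input = 5,000 host fibroblasts per well | timing = ≥90 h infection period, 3 h prior cell attachment | read-out basis = percent inhibition of parasite-derived β-gal signal | detection = GalScreen β-gal luminescence, detergent lysis, 60 min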
An asterisk follows results filed as active; / = no result shown.

SMILES	UPR XBP1 act	CHOP inhibitor	UPR CHOP act	Lmaj promast	Dynein transport	T cruzi inh
OCCCN1CCN(CCCOc2ccccc2-c2ccccc2)CC1	-0.7	-8.9	1.6	92.7*	1.12	-2.0
Cc1ccccc1NS(=O)(=O)c1cc(C(=O)NCCSC2CCCCC2)ccc1C	-1.9	71.9*	-0.9	99.8*	0.471	28.9
CN(CC(=O)N1CCN(Cc2ccccc2)CC1)S(=O)(=O)c1cccc2nsnc12	4.9	7.6	-1.9	-2.5	0.314	4.4
COc1ccc(-c2nc3oc4cc(OC)ccc4c(=O)c3c(=O)n2Cc2ccco2)cc1	-1.1	59.5	1.1	73.2*	-1.17	14.5
Cc1ccc(NC(=S)Nc2cc(-c3ccccc3)[nH]n2)cc1Cl	-0.2	83.9*	1.6	-0.4	-0.339	/
COC(=O)/C=C/c1ccc2c(c1)OCO2	1.1	-7.9	-1.5	-5.0	-0.324	-7.4
COc1ccc([N+](=O)[O-])cc1N(CC(O)CN1CCCCC1)S(=O)(=O)c1ccccc1 (configuration not stated)	-5.2	7.7	-0.3	81.8*	-0.891	-14.6
O=C(NCCS(=O)(=O)NCc1cccnc1)c1ccccc1	4.1	/	0.6	/	/	-9.2
O=[N+]([O-])c1ccc(C23CC4CC(CC(O)(C4)C2)C3)cc1	/	/	/	/	/	-5.8
CCc1ccc(Nc2n[n+](-c3ccccc3)c(-c3ccc(N(CC)CC)cc3)s2)cc1	13.3	/	29.5	/	/	57.8*
Cc1ccc(/C=N\NC(=O)c2ccc3c(c2)OCO3)o1	0.0	/	5.9	/	/	19.5
CCCCn1nnc(NC(=O)c2ccc([N+](=O)[O-])cc2Cl)n1	-0.5	14.3	1.8	/	0.232	8.2
Cc1cccc(COc2ccc(/C=N/NC(=O)c3nnn(-c4nonc4N)c3COc3ccc(F)cc3)cc2)c1	37.3*	29.0	6.9	/	-0.196	13.1
COc1ccccc1CNC(=O)/C=C/c1ccc(S(=O)(=O)NCc2ccco2)cc1	-2.5	19.9	-0.1	10.0	0.0363	-13.2
O=C(COc1ccc(Br)cc1CNCCc1ccccc1)NCc1ccccc1	-0.7	-4.2	-1.0	88.1*	-0.312	51.0
COc1ccc(/C=C/CN2CCN(CCc3ccccc3)C(CCO)C2)cc1 (configuration not stated)	-1.5	13.0	0.7	89.6*	-0.872	36.8
Cc1cccc(C(=O)Nc2nnc(-c3cccnc3)o2)c1	-2.5	-19.3	-0.1	64.8*	-0.688	-1.1
CCNC(=O)c1cc2c(=O)n3cccc(C)c3nc2n(CCc2ccccc2)c1=N	-2.2	-7.2	1.3	27.4	-1.24	33.4
CCc1nc(SCC(=O)Nc2ccccc2Cl)n[nH]1	0.4	/	2.1	/	/	-8.9
O=S(=O)(Nc1cccc(CCc2ccccn2)c1)c1cc(Cl)ccc1Cl	1.2	13.6	3.5	/	1.09	/
Cc1ccccc1Nc1c(-c2ccccn2)nc2ccccn12	12.4	69.2	2.1	100.4*	0.492	43.7
O=c1c2ccccc2nc(/C=C/c2ccc(O)cc2)n1CCc1ccccc1	1.9	74.3*	0.1	35.7	-0.462	15.4
CNC(=O)Cn1c(C)cc(=O)c2cccc(C)c21	1.0	-9.8	-0.8	/	-0.827	1.7
COc1cccc(/C=C/C(=O)c2ccc[nH]2)c1	1.8	5.4	5.1	100.2*	-0.656	-15.1
O=c1c2cc(F)ccc2[nH]c(=S)n1Cc1ccc(F)cc1	-1.2	/	1.6	/	/	-14.3
SMILES	UPR XBP1 act	CHOP inhibitor	UPR CHOP act	Lmaj promast	Dynein transport	T cruzi inh
COc1cc2c(cc1NC(=O)c1cc(-c3cccnc3)nc3ccc(C)cc13)oc1ccccc12	0.1	86.3*	-1.1	6.9	-0.596	47.3
O=[N+]([O-])c1ccc(-c2nc(NCc3ccccc3)c3ccccc3n2)cc1	-1.6	90.3*	2.3	20.5	-0.0219	5.0
Cc1ccc(C(=O)CCNc2ccccc2)o1	0.1	25.9	2.2	94.5*	-0.252	10.1
OCC1(Cc2cccc(C(F)(F)F)c2)CCN(Cc2cc3ccccc3o2)CC1	-0.2	89.3*	0.5	84.1*	-1.38	26.0
CCCCCCOc1ccc(-c2ccc(C#N)cn2)cc1	-1.6	73.7*	0.6	-6.0	2.45	8.4
COc1ccccc1CNC(=O)C(C)n1nc(C)n2c(cc3occc32)c1=O (configuration not stated)	0.1	/	3.2	/	/	-1.6
Oc1ccc(Br)cc1-c1cc(-c2ccco2)[nH]n1	5.1	79.9*	0.2	2.7	-0.684	-4.5
Cc1cc2nc(CCN(C(=S)NCC(C)C)C3CCCC3)[nH]c2cc1C	-5.8	43.3	-1.2	71.5*	0.133	48.4
COc1cccc(-c2csc(N3CCN(C(=S)Nc4ccccc4OC)CC3)n2)c1	-0.3	12.1	0.0	93.5*	-0.614	16.5
Cc1ccccc1OCCn1cnc2cc([N+](=O)[O-])ccc2c1=O	1.7	20.9	-0.2	73.0*	0.0805	60.3*
CC(=O)c1c(C)[nH]c(C(=O)CSc2nc3ccc(C)cc3[nH]2)c1C	1.6	51.2	0.1	91.7*	-1.22	10.8
COc1cc(NC(=O)c2ccco2)c(OC)cc1NC(=O)Nc1cccc(Cl)c1	-1.9	63.0	0.2	12.0	-0.162	57.0*
CCC1(C)Cc2ccccc2-c2nc(-c3ccccc3)oc(=O)c21 (configuration not stated)	-0.2	79.6*	1.1	4.5	1.19	9.9
CCN(CC)CCNC(C(=O)Nc1cc(C(F)(F)F)ccc1Cl)c1ccccc1 (configuration not stated)	0.0	6.6	2.9	1.7	0.595	4.2
Cc1cccc(C)c1NC(=S)N1CC(C)OC(C)C1 (configuration not stated)	-2.3	-8.2	0.5	/	-0.242	-3.7
O=C(Nc1cccc(-c2nc3ncccc3o2)c1)c1ccccc1	1.3	22.4	1.0	99.7*	-1.05	60.5*
CCOC(=O)C1CCN(CC(=O)Nc2cc(S(=O)(=O)N3CCCCC3)ccc2Cl)CC1	-1.5	/	2.2	/	/	/
CC(=O)Nc1ccc(NC(=O)C(C)Sc2nc3ccccc3c(=O)n2CC2CCCO2)cc1 (configuration not stated)	-1.1	/	2.6	/	/	-7.7
CCOC(=O)N1CCN(CC(O)COc2c(C)cccc2C)CC1 (configuration not stated)	-0.1	10.2	-0.6	-1.6	-0.0632	-27.4
CC(C)c1ccccc1-n1c(SCc2cc(=O)oc3ccc4ccccc4c23)nnc1-c1cccnc1	3.0	11.3	1.8	54.3*	-0.101	13.7
Nc1nc(Nc2ccccc2)sc1C(=O)c1ccccc1	-3.2	46.6	0.8	/	0.0776	/
CCCc1cc(C(=O)Nc2cc(Cl)ccc2O)no1	7.3	/	5.1	/	/	-9.2
